CaV13 FRET inh = Disruptors of the CACNA1D IQ motif to Ca2+-dependent inactivation inhibitor domain association, primary screening, Förster resonance energy transfer in intact living …. AID 743397. 340,000 compounds, 0.098% hits. HEK cells, CFP/YFP FRET ICDI-IQ, plate reader, 10 min; percent FRET-ratio fall versus neutral wells. inhibition, % at 12.3 µM;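 active = mean replicate inhibition of at least 30% and at least 1% of replicates passing that level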;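 also: 0% = median of the neutral control wells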
CFTR F508del cor = F508del CFTR correction, initial screen, CFBE line, single point; CFBE cells, YFP halide quenching; stimulated with forskolin plus potentiator P3; % fluorescence drop versus neutral controls; activity (quench increase), % at 7.58 µM; 350,000 compounds, 0.36% hits;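 active = mean added fluorescence quench of at least 8% versus neutral control, with both replicates also reaching 8%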;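 also: cells transiently co-express mutant CFTR-F508del with the halide-sensitive YFP; corrector assay measuring rescue of mutant channel to the surface after 24 h compound exposure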
rRNA inh HTS = reduced GFP signal of wild-type E. coli, primary screen, bacterial rRNA inhibitor project, GFP/RFP fluorescence, OD600, single point; E. coli WT GFP vs humanized-ribosome RFP mutants, 24 h; stronger effect = lower value; DMSO median 0, no signal -100; GFP signal change (wild-type ribosome), % (test concentration not listed); 350,000 compounds, 1.6% hits; AID 720706, 2013;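 active = significant combined selectivity score with lowered wild-type GFP, culture density cut under 30%, mutant RFP and density less affected; inactive = any of these conditions unmet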
Cneo AK release = Cryptococcus neoformans cell lysis inducers, primary screen, AK release luminescence, single concentration; lysis activity, % at 15 µM; 360,000 compounds, 0.2% hits; C. neoformans lysis, adenylate kinase release luminescence, 4 h; normalised: neutral wells 0, clomiphene wells 100;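 active = mean lysis activity across replicates of at least 80%, whatever share of replicates individually reach that level; inactive = mean lysis activity below 80%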
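Material: C. neoformans cells | Amount: Yeast cell density of 5 × 10^6 cells/mL | Medium: Fresh YPD growth medium | Dosing: Single dose | Times: Static 4 h at 37 °C with compound, 1 h detection | Detection: AK luminescence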
* marks the source's active call; other numbers are inactive results; . = no result shown; + = active, no number. Most compounds without a hit are left out; they make up all but 1.7% or so of the library.

SMILES	CaV13 FRET inh	CFTR F508del cor	rRNA inh HTS	Cneo AK release
C[C@H]1CN([C@@H](C)CO)C(=O)c2cccc(NS(=O)(=O)c3ccc(Cl)cc3)c2O[C@@H]1CN(C)S(=O)(=O)c1cn(C)cn1	.	1	-2	.
Cc1cc(C(=O)Nc2cccc3c2O[C@H](CN(C)S(=O)(=O)c2ccc(Cl)cc2)[C@@H](C)CN([C@@H](C)CO)C3=O)n(C)n1	.	-5	1	-3
CCN(CC)CCN(C(=O)c1ccc2ccccc2c1)c1nc2cc3c(cc2s1)OCO3	.	2	-8	5
Oc1ccc(Br)cc1CNc1ccccn1	-2	0	-16*	.
CSc1nnc(-c2cc(Br)ccc2N=Cc2c(C)[nH]n(-c3ccccc3)c2=O)c(=O)[nH]1	-3	1	-25*	.
CNS(=O)(=O)c1cc(NC(=O)c2cnc(SC)n2-c2ccccc2)ccc1C	-3	0	-21*	-2
O=C(COc1cccnc1[N+](=O)[O-])N1N=C(c2ccc(Cl)cc2)CC1c1ccco1 (stereo not drawn)	-4	2	-20*	.
C(=N\N1CCN(c2ccccn2)CC1)/c1cccc2ccccc12	-4	1	-21*	-2
CO[C@H]1CN(C)C(=O)c2cc(NC(C)=O)ccc2OC[C@H](C)N(C(=O)c2ccncc2)C[C@@H]1C	.	-1	2	-1
C[C@@H]1CCCCO[C@@H](CN(C)C(=O)Cc2ccccc2)[C@@H](C)CN([C@H](C)CO)C(=O)c2cc(NC(=O)CCC(F)(F)F)ccc2O1	.	-2	4	-3
Cc1cc(OCc2ccccc2)ccc1/C(O)=C1/C(=O)C(=O)N(Cc2cccnc2)C1c1ccncc1 (stereo not drawn)	1	0	-29*	.
CS(=O)(=O)N1CCN(c2ccccc2NC(=O)Cc2ccccc2)CC1	-5	.	.	0
O=C(COc1ccc(S(=O)(=O)N2CCCC2)cc1)NCCC1=CCCCC1	-7	-2	-20*	-2
C[C@@H]1CCCCO[C@H](CN(C)C)[C@@H](C)CN([C@@H](C)CO)C(=O)c2cc(NC(=O)Nc3ccccc3)ccc2O1	.	1	-1	4
CC1=C(C(=O)OCc2ccccc2)C(c2ccc3ccccc3c2)NC(=O)N1CCCC(=O)O (stereo not drawn)	-10	-3	-16*	-5
O=C(Nc1cccc(Cl)c1)N1C[C@@H]2[C@H](c3ccccc31)[C@@H](CO)N2C(=O)c1cccnc1	.	-3	-51*	-3
O=C(Cc1ccccn1)N[C@@H]1CC[C@@H](CC(=O)N2CCCCC2)O[C@H]1CO	.	-1	3	-1
Fc1ccc(CSc2nc3ccccc3[nH]2)cc1	.	.	.	-10
CC(C)(C)c1ccccc1OCCCCCn1ccnc1	-3	-1	-55*	.
C[C@@H]1CN([C@H](C)CO)C(=O)c2cccc(NC(=O)Nc3ccc4c(c3)OCO4)c2O[C@@H]1CN(C)S(=O)(=O)c1cn(C)cn1	.	1	3	1
COc1ccc(S(=O)(=O)N(C)C[C@H]2OCCCC[C@H](C)Oc3ccc(NC(=O)CCCN(C)C)cc3C(=O)N([C@H](C)CO)C[C@@H]2C)cc1	.	-1	1	0
Cc1ccc(SCc2[nH]nc3c2C(c2ccc(C)o2)C(C#N)=C(N)O3)cc1 (stereo not drawn)	-7	1	-37*	-1
CCC(=O)c1ccc(OCCn2cncn2)cc1	-5	.	.	8
CO[C@@H]1CN(C)C(=O)c2cc(NS(C)(=O)=O)ccc2OC[C@H](C)N(Cc2cocn2)C[C@H]1C	.	0	2	.
Cc1ccc(S(=O)(=O)N[C@H]2C=C[C@H](CC(=O)N3CCC(Cc4ccccc4)CC3)O[C@H]2CO)cc1	.	-1	1	3
SMILES	CaV13 FRET inh	CFTR F508del cor	rRNA inh HTS	Cneo AK release
S=c1[nH]c2ccc(Cl)cc2[nH]1	-6	.	.	0
C[C@@H]1CN([C@H](C)CO)C(=O)Cc2cc(NS(=O)(=O)c3ccccc3)ccc2O[C@H]1CN(C)C(=O)Nc1ccc2c(c1)OCO2	.	-3	5	.
[N-]=[N+]=NC[C@H](Cc1ccccc1)N1CC[C@@H](OCc2ccccc2)CCC1=O	-8	-2	-25*	3
CO[C@H]1CN(C)C(=O)c2cc(NC(=O)Nc3cc(Cl)cc(Cl)c3)ccc2OC[C@H](C)NC[C@H]1C	.	0	-9	.
C[C@@H]1CN([C@@H](C)CO)C(=O)c2cc(C3=CCCCC3)cnc2O[C@@H]1CN(C)C(=O)Cc1cccnc1	.	1	1	1
CC(C)CC#Cc1cnc2c(c1)C(=O)N([C@@H](C)CO)C[C@@H](C)[C@@H](CN(C)C(=O)CN1CCOCC1)O2	.	0	5	-1
O=C(c1cccc(F)c1)N1CC(=O)N2[C@H](C1)[C@H](c1ccc(C3=CCCC3)cc1)[C@@H]2CO	.	2	1	.
CC(C)(C)c1csc(NC(=O)c2cccs2)n1	.	.	.	-1
c1ccc2c(c1)N1CCCN=C1N2CCN1CCCCC1	-15	8.9*	7	.
O=C(CN1CCN(c2ncccn2)CC1)N(Cc1ccccc1)c1ccc(F)cc1	-9	-1	-35*	0
CO[C@H]1CN(C)C(=O)c2ccc(NC(=O)c3cnccn3)cc2OC[C@H](C)N(CC2CC2)C[C@H]1C	.	0	2	.
C[C@H]1CN(C)C(=O)Cc2cc(N(C)C)ccc2O[C@@H]1CN(C)C(=O)OC(C)(C)C	.	.	-1	.
O=C1NCCc2c1[nH]c1ccc([N+](=O)[O-])cc21	-2	11*	-2	.
C[C@H]1CN([C@@H](C)CO)S(=O)(=O)c2ccc(-c3ccccc3F)cc2O[C@@H]1CN(C)C	.	-2	-4	3
O=C(COc1cc2oc(=O)c3c(c2cc1Cl)CCC3)NCCCn1ccnc1	-2	1	-17*	9
C/C(=N\Nc1nc2ccccc2[nH]1)c1ccc2c(c1)OCCO2	-6	6	-48*	.
CCOC(=O)c1c(-c2ccc(-c3ccccc3)cc2)csc1NC(=O)CNCCN(C)C	-14	0	-59	85*
CC1=NN(c2ccccc2)C(=O)C1N=Nc1cccc(O)c1 (stereo not drawn)	-5	19*	-26	3
CO[C@H]1CN(C)C(=O)c2ccc(NC(C)=O)cc2OC[C@H](C)N(Cc2ccccc2C(=O)O)C[C@@H]1C	.	-2	2	.
Clc1c2c(nc3ccccc13)CCC2	-2	3	11	1
CCn1c(=N)n(CC(=O)C(C)(C)C)c2ccccc21	-7	2	-23*	0
C[C@@H]1CN([C@H](C)CO)C(=O)c2cc(-c3ccc(F)cc3)cnc2O[C@H]1CN(C)CC1CCCCC1	.	-3	0	106*
COc1cc(/C=C(\C#N)c2nc3ccccc3o2)ccc1O	-8	3	-6	-4
COc1cccc(C(=O)NC(=S)Nc2ccc3oc(=O)ccc3c2)c1	-5	.	25	-2
O=C(Nc1ccc(OCc2ccccc2)cc1)Nc1ccccc1C(=O)NCCCN1CCOCC1	-4	-3	-22*	.
O=C(NC(=S)Nc1ccc(S(=O)(=O)Nc2nccs2)cc1)c1ccccc1F	2	0	-22*	.

Assay outcomes as filed in PubChem BioAssay.
